Results as given in ChEMBL document CHEMBL1134272, “Enantiomeric synthesis of D- and L-cyclopentenyl nucleosides and their antiviral activity against HIV and West Nile virus” (J Med Chem, 2001).

Legend:
[1] = In vitro cytotoxicity in PBM cells.; type: functional, cell-based; conditions: Homo sapiens, PBMC
[2] = system: Human immunodeficiency virus 1; assay: In vitro antiviral activity against HIV-1 in human PBM cells.; type: functional, organism-based; conditions: Human immunodeficiency virus 1, PBMC
CCRF-CEM = assay: In vitro cytotoxicity in CEM cells.; type: functional, cell-based; conditions: Homo sapiens
[3] = system: Human immunodeficiency virus 1; assay: The compound was evaluated for the antiviral activity against HIV-1 in human PBM cells; type: functional, organism-based
West Nile virus = assay: In vitro antiviral activity against West Nile Virus.; type: functional, organism-based
Method in brief: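 Lightly confluent Vero cells in 96-well plates received serial compound dilutions and then 5 CCID50 of the WNV New York isolate, with test samples in triplicate. Cells were scored visually for cytopathic effect 6 days after virus exposure. Neutral red uptake (2-3 h, 37 °C; absorbance 540 and 405 nm) was used to verify the scoring. EC50 was obtained by regression on mean ratings or on percent-of-control absorbance.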

Vero = assay: In vitro cytotoxicity in vero cells.; type: functional, cell-based; conditions: Chlorocebus sabaeus
Method in brief: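 Uninfected Vero cells were treated with serial compound dilutions, with toxicity controls in duplicate at each concentration, and were scored visually 6 days later. Scoring was confirmed by neutral red uptake (2-3 h, 37 °C; absorbance 540 and 405 nm) expressed as percent of control. IC50 was obtained by regression analysis.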

| SMILES | IC50 [1] | EC50 [2] | IC50 (CCRF-CEM) | IC50 ([3]; Human immunodeficiency virus 1, PBMC) | IC50 ([3]; pbm) | EC50 (West Nile virus) | IC50 (Vero) |
| --- | --- | --- | --- | --- | --- | --- | --- |
| Cc1cn([C@H]2C[C@H](N=[N+]=[N-])[C@@H](CO)O2)c(=O)[nH]c1=O [ZIDOVUDINE] | > 100 µM | 0.004 µM |  |  |  |  |  |
| Nc1nc(=O)n([C@@H]2C=C(CO)[C@@H](O)[C@H]2O)cc1F | 73.7 µM | 5.34 µM | 51.8 µM | 5.34 µM | 5.34 µM | 15 µM | 27.4 µM |
| Nc1nc(O)c2ncn([C@H]3C=C(CO)[C@H](O)[C@@H]3O)c2n1 | > 100 µM | > 100 µM | > 100 µM |  |  | > 200 µM | > 100 µM |
| Nc1ccn([C@@H]2C=C(CO)[C@@H](O)[C@H]2O)c(=O)n1 | 6.5 µM | 0.06 µM | 0.08 µM |  |  | 0.2 µM | 1.95 µM |
| O=c1[nH]c(=O)n([C@@H]2C=C(CO)[C@@H](O)[C@H]2O)cc1F | > 100 µM | 93.1 µM | > 100 µM |  |  | > 200 µM | > 100 µM |
| O=c1ccn([C@@H]2C=C(CO)[C@@H](O)[C@H]2O)c(=O)[nH]1 | > 100 µM | > 100 µM | > 100 µM |  |  | > 200 µM | > 100 µM |
| Nc1ncnc2c1ncn2[C@@H]1C=C(CO)[C@@H](O)[C@H]1O [NEOPLANOCIN A] | 44.6 µM | 0.1 µM | 1.2 µM |  |  | > 51 µM | 3.5 µM |
| Nc1nc(=O)n([C@H]2C=C(CO)[C@H](O)[C@@H]2O)cc1F | > 100 µM | > 100 µM | > 100 µM |  |  | > 200 µM | > 100 µM |
| Nc1ccn([C@H]2C=C(CO)[C@H](O)[C@@H]2O)c(=O)n1 | > 100 µM | 58.9 µM | > 100 µM |  |  | > 200 µM | > 100 µM |
| Cc1cn([C@H]2C=C(CO)[C@H](O)[C@@H]2O)c(=O)[nH]c1=O | > 100 µM | > 100 µM | > 100 µM |  |  | > 200 µM | > 100 µM |
| Cc1cn([C@@H]2C=C(CO)[C@@H](O)[C@H]2O)c(=O)[nH]c1=O | > 100 µM | > 100 µM | > 100 µM |  |  | > 200 µM | > 100 µM |
| OCC1=C[C@@H](n2cnc3c(O)ncnc32)[C@H](O)[C@@H]1O | > 100 µM | > 100 µM | > 100 µM |  |  | > 200 µM | > 100 µM |
| O=c1ccn([C@H]2C=C(CO)[C@H](O)[C@@H]2O)c(=O)[nH]1 | > 100 µM | > 100 µM | > 100 µM |  |  | > 200 µM | > 100 µM |
| Nc1nc(O)c2ncn([C@@H]3C=C(CO)[C@@H](O)[C@H]3O)c2n1 | > 100 µM | > 100 µM | > 100 µM |  |  | > 200 µM | > 100 µM |
| Nc1ncnc2c1ncn2[C@H]1C=C(CO)[C@H](O)[C@@H]1O | > 100 µM | > 100 µM | > 100 µM |  |  | > 200 µM | > 100 µM |
| O=c1cnn([C@@H]2O[C@H](CO)[C@@H](O)[C@H]2O)c(=O)[nH]1 [6-AZAURIDINE] |  |  |  |  |  | 1.2 µM | > 100 µM |
| OCC1=C[C@H](n2cnc3c(O)ncnc32)[C@@H](O)[C@H]1O | > 100 µM | > 100 µM | > 100 µM |  |  | > 200 µM | > 100 µM |
| O=c1[nH]c(=O)n([C@H]2C=C(CO)[C@H](O)[C@@H]2O)cc1F | > 100 µM | > 100 µM | > 100 µM |  |  | > 200 µM | > 100 µM |
